TAAR1 antagonist: antagonists of human TAAR1; Q96RJ0; AID 624466; 360,000 compounds, 1.5% hits; CHO RD-HGA16 TAAR1, Fluo-8 calcium fluorescence, antagonist; inhibition, % at 3 µM;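 active = inhibition above a per-plate cutoff, the mean inhibition of test compounds on that plate plus 3 SD, cut at about 49% in these data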;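 note: 0% = DMSO plus EC80 beta-PEA response and 100% = DMSO alone without agonist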
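Test system: hTAAR1-expressing CHO RD-HGA16 cells, Gα16-coupled; Probe or stimulus: EC80 β-phenethylamine stimulus; Compound dosing: single nominal final test compound concentration of 3 µM; Timing: 140 s kinetic read after compound, 140 s after agonist; Signal: Fluo-8 calcium-sensitive fluorescence; Measure: % inhibition of agonist calcium response; Controls: DMSO and EC80 PEA controls.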
CHO parental Ca: signal in parental CHO cells, OX1R antagonist counter-screen | parental CHO-K1, ATP-induced calcium, Fluo-8 fluorescence | inhibition, % at 5.6 µM | 330,000 compounds, 0.63% hits;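 active = inhibition above that plate's mean sample inhibition plus 3 SD, cut at about 26% in these data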;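 note: 0% = ATP-challenged DMSO wells and 100% = DMSO wells without ATP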
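Assay system: parental CHO cells; Read-out basis: percent inhibition of ATP-evoked calcium rise, normalized to controls; Benchmarks: ATP and no-ATP DMSO wells; Compound dosing: single nominal dose of 5.6 µM per compound; Signal: Fluo-8 calcium dye fluorescence; Also added: ATP as calcium-mobilizing challenge; Repeats: singlicate.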
OX1R antag-1: antagonists of human orexin 1 receptor; CHO/OX1R cells, Fluo-8 calcium fluorescence, orexin A; inhibition, % at 5 µM; 330,000 compounds, 0.43% hits; AID 434989;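 active = inhibition above its plate's threshold, mean inhibition of all tested compounds on the plate plus 3 SD, cut at about 37% in these data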;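 note: 0% = orexin A challenge wells and 100% = SB-334867-A antagonist wells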
Target sequence (O43613 whole entry, looked up): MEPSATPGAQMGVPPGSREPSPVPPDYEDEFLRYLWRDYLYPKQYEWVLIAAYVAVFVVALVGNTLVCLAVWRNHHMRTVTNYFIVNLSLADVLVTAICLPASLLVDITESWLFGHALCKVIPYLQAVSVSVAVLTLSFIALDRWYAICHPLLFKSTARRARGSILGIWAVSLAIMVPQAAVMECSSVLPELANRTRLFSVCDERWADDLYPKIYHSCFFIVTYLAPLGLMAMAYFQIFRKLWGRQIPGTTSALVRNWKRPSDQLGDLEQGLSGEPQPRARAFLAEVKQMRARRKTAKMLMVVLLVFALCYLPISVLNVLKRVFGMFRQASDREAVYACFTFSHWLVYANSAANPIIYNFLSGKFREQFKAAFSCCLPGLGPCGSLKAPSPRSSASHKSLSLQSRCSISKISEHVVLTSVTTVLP
TAAR1 agonist: human TAAR1 agonism; Q96RJ0; activation, % at 3 µM; AID 624467; CHO RD-HGA16 TAAR1, Fluo-8 calcium fluorescence; vehicle wells 0%, saturating PEA agonist 100%; 360,000 compounds, 0.99% hits;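 active = activation above the mean activation of all test compounds in the run plus 3 SD, cut at about 38% in these data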
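System: CHO RD-HGA16 cells carrying human TAAR1 plus Gα16; Incubation: 17-24 h seeding, 75 min 37 °C dye, 30 min RT; Measured by: Fluo-8 fluorescence, 5 s baseline then 140 s kinetic read; Control set: DMSO and PEA EC100; Replication: single well for each compound.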
GPR7 antag: blocks human GPR7 receptor signaling; GPR7-expressing cells, fluorescence antagonist assay; inhibition, % at 4.4 µM; 290,000 compounds, 1.1% hits; P48145; in the data active = inhibition above about 16%, passing the limit was not always enough;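 note: cells stimulated with the agonist NPW; 0% = agonist with vehicle and 100% = vehicle without agonist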
OX1R antag-2: OX1R (human) antagonism. O43613. OX1R-expressing cells, FRET antagonist read-out. 330,000 compounds, 1.8% hits. inhibition, % at 6.6 µM; in the data active = inhibition mostly above about 38%, no sharp cut-off; inactive = mostly below about 40%;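 note: 0% = agonist challenge alone and 100% = reference antagonist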
TAAR1 ag conf: human TAAR1 agonism, confirmed; CHO RD-HGA16 TAAR1, Fluo-8 calcium fluorescence; scaled: DMSO 0%, maximal phenethylamine 100%; shares compounds with TAAR1 agonist; activation, % at 3 µM; 2,400 compounds, 82% hits;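 active = activation above a cutoff set at the run's mean compound activation plus 3 SD, cut at about 39% in these data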
Ga16 ag counter: nonselective agonism, TAAR1 counter-screen; shares compounds with TAAR1 agonist; CHO-Ga16 parental, Fluo-8 calcium fluorescence; normalized to maximal ATP response, DMSO zero; activation, % at 3 µM; 2,400 compounds, 50% hits; AID 651787;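 active = activation above the run cutoff, the mean activation over all tested wells plus 3 SD, cut at about 12% in these data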;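 note: 0% = DMSO wells and 100% = maximal ATP response on the peak over basal ratio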
TAAR1 desens: counter-screen for human TAAR1 agonists: agonists that desensitize TAAR1; CHO RD-HGA16 hTAAR1, Fluo-8 calcium, beta-PEA response inhibition; shares compounds with TAAR1 agonist; 2,400 compounds, 46% hits; AID 651951; inhibition, % at 3 µM;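 active = inhibition above the run cutoff, the mean inhibition of all test compounds plus 3 SD, cut at about 49% in these data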;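 note: beta-PEA stimulus applied at its EC80; loss of beta-PEA calcium signal after compound pretreatment read as receptor desensitization; 0% = DMSO with beta-PEA at EC80 and 100% = DMSO alone without agonist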
Ga16 antag count: nonselective Ga16 antagonist in TAAR1 agonist counter-screen. AID 651952. 2,400 compounds, 39% hits. shares compounds with TAAR1 agonist. inhibition, % at 3 µM. CHO-Ga16 ATP-induced calcium, Fluo-8 fluorescence;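 active = inhibition above the plate's mean compound inhibition plus 3 SD, computed per plate, cut at about 22% in these data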;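 note: 0% = EC80 ATP with DMSO and 100% = DMSO wells without ATP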
Starred values were filed as active, the others as inactive; . = no result shown. Most compounds without a hit are left out; they make up all but 4.5% or so of the library.

SMILES | TAAR1 antagonist | CHO parental Ca | OX1R antag-1 | TAAR1 agonist | GPR7 antag | OX1R antag-2 | TAAR1 ag conf | Ga16 ag counter | TAAR1 desens | Ga16 antag count
O=C(NNC(=O)c1ccccc1[N+](=O)[O-])c1cccs1 | 1 | -9 | 3 | 5 | -19 | 34 | . | . | . | .
COc1ccccc1/C=C1\SC(=S)N(CCC(=O)Nc2cccc(O)c2)C1=O | 81* | -5 | -9 | 63* | 0 | 0 | 71* | 33* | 67* | 40*
COc1cc(/C=N/N=C2/SCC(=O)N2c2ccc(O)cc2)ccc1O | 32 | 7 | 4 | 15 | -1 | 6 | . | . | . | .
O=C(Nc1nccs1)c1nc[nH]c1C(=O)N1CCc2ccccc2C1 | 82* | -8 | -22 | 82* | . | 0 | 103* | 4 | 94* | 8
OC(COc1c(F)cc(Br)cc1F)CN1CCc2ccccc2C1 (stereo not drawn) | 11 | -17 | -38 | 55* | -10 | 12 | 66* | 0 | 17 | 10
O=C(NCCc1ccc(O)cc1)c1[nH]c(C(F)(F)F)nc1-c1ccccc1 | 69* | . | . | 92* | . | . | 94* | 8 | 90* | 10
CCOC(=O)c1c(C)[nH]c(C)c1S(=O)(=O)N1c2ccccc2CC1C (stereo not drawn) | -16 | -10 | -5 | 49* | -10 | 25 | 25 | 6 | 0 | -4
CC1CCCN(c2c([N+](=O)[O-])c(=O)oc3ccccc23)C1 (stereo not drawn) | . | 9 | 4 | . | 2 | 6 | . | 4 | . | 4
Cc1ccc(OCc2cc(C(=O)N3CCC(Oc4cccnc4)CC3)no2)cc1C | 19 | 12 | 24 | 3 | -12 | 28 | . | . | . | .
Cc1[nH]c(=O)[nH]c(=O)c1CCSSCCc1c(C)[nH]c(=O)[nH]c1=O | -19 | . | . | 3 | . | . | . | . | . | .
CCCc1c(-c2ccc(Cl)cc2)ncn1CCc1ccccc1OC | 52* | . | . | 56* | . | . | 82* | 15* | 83* | 26*
N#Cc1c(-c2ccccc2)nc(SCC(=O)N(c2ccccc2)c2ccccc2)[nH]c1=O | -28 | -5 | -10 | 5 | 3 | 23 | . | . | . | .
Cc1cccc(N2CCN(C(=O)CCC(=O)N3CCOc4ccc(Cl)cc43)CC2C)c1 (stereo not drawn) | 45 | -22 | -14 | 2 | 3 | 19 | . | . | . | .
C[C@H]1CN([C@@H](C)CO)C(=O)CCCn2nncc2CO[C@@H]1CN(C)S(=O)(=O)c1ccc(-n2cccn2)cc1 | -24 | . | . | 4 | . | . | . | . | . | .
Cc1ccc(-c2nc(CS(=O)(=O)CC(=O)N3CCc4ccccc4C3)c(C)o2)cc1 | 30 | -29 | -19 | 66* | -10 | 6 | 82* | 2 | 64* | 15
O=C(COC(=O)c1ccccc1)NCc1cccs1 | -6 | -6 | -6 | 0 | -11 | 5 | . | . | . | .
O=S(=O)(Nc1ccccc1)c1cccc2nsnc12 | -5 | 7 | -7 | 2 | -12 | 26 | . | . | . | .
COc1ccc(NS(=O)(=O)c2ccc(-n3nnc4ccccc43)c([N+](=O)[O-])c2)cc1 | 32 | -6 | -3 | 52* | 7 | 12 | 72* | 39* | 50* | 40*
c1ccc(-c2cnn3c(-c4ccccc4)c(-c4ccccc4)nc3n2)cc1 | 63* | . | . | 77* | 8 | . | 100* | 121* | 84* | 82*
O=C(NCCc1ccccc1)C1CCCN(S(=O)(=O)c2cccc3nsnc23)C1 (stereo not drawn) | 72* | -30 | -25 | 97* | -17 | 36 | 85* | 6 | 91* | 15

Source: PubChem (The Scripps Research Institute Molecular Screening Center)
